An excerpt weighted towards active compounds, which were near 4.1% of everything screened.
TbMetRS inhib: T. brucei MetRS inhibitors, primary screen, biochemical, luminescence. methionyl-tRNA synthetase (Trypanosoma brucei brucei). purified T. brucei MetRS, ATP depletion, Kinase-Glo luminescence. inhibition, % at 11.9 µM. 0.4% of 360,000 active. AID 624268, 2012;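 active means inhibition above a per-plate cutoff of the control wells' mean inhibition plus 3 SD, cut at about 5.5% in these data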;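 further: 0% = DMSO wells median and 100% = median of wells with control inhibitor compound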
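Material: T. brucei methionyl-tRNA synthetase, purified; reagent: substrates ATP, L-methionine and bulk Escherichia coli tRNA; dosing: 11.9 µM single point; timing: 15 min plus 2 h at 25 °C; detection: luminescence of leftover ATP; evaluation: % inhibition; control set: DMSO-only wells as low control; replicates: singlicate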
AHR activator: AHR activators, primary screen, cell-based, luminescence, luciferase reporter, human; activation, % at 5 µM; AID 2796, 2010; Aryl hydrocarbon receptor (Homo sapiens), P35869; AHR-responsive luciferase reporter cells; 2.5% of 320,000 active; in the data active means activation above about 47%;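 further: 0% = vehicle wells and 100% = reference agonist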
Target sequence (P35869 whole entry, looked up): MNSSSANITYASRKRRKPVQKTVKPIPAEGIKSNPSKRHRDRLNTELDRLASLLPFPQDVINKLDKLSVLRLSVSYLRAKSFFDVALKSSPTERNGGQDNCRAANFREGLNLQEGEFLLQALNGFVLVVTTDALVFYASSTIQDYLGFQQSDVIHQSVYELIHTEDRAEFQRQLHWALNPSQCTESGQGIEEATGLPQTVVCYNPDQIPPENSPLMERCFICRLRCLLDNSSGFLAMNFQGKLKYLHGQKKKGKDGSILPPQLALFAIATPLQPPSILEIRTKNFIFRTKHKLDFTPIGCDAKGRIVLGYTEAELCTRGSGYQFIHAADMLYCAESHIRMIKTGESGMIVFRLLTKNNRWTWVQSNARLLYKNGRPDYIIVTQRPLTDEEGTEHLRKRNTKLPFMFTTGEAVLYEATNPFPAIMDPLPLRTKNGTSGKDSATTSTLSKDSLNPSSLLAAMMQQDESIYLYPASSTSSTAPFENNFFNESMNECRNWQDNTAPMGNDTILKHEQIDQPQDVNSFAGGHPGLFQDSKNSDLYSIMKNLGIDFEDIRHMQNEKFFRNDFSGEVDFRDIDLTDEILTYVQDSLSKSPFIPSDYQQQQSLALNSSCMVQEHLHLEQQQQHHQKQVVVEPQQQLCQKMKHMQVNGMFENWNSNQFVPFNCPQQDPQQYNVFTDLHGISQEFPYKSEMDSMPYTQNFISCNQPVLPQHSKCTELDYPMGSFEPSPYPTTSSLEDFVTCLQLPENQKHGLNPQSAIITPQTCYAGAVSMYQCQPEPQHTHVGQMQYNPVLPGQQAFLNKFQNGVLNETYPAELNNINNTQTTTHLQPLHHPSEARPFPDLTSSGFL
TAG inh: inhibitors of triacylglycerol accumulation, primary screen, cell-based, uHTS, fluorescence, H9c2 | 0.66% of 230,000 active | H9c2 cells, Nile Red lipid (TAG) fluorescence; cells loaded with 200 µM oleic acid | AID 651582, 2012 | inhibition, % at 12.5 µM;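 active means pattern-corrected inhibition of lipid staining of at least 50% with the nuclear-stain viability signal not falling by more than 50%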;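 further: 0% = DMSO wells and 100% = triacsin C control wells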
Efflux pump mplx: inhibitors of Candida efflux pumps in yeast, primary screen, S. cerevisiae, Nile Red, multiplex; S. cerevisiae Candida pump triplex; inhibition, % at 10 µM; 0.44% of 330,000 active; AID 485275, 2010;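 active means plate passing quality check with inhibition over a set limit, or well fluorescence over plate mean plus 4 SD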;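 further: Nile Red retained in pooled yeast measured as flow cytometry median fluorescence; 0% = buffer negative control and 100% = Enniatin B positive control; higher means more Nile Red kept so more efflux inhibition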
SMARCA2 act: SMARCA2 (BRM) function activators, primary screen, cell-based, luminescence, high throughput; MG213 cells, MMTV-luciferase reporter, dexamethasone, overnight; activation, % at 9.1 µM; 1% of 370,000 active; in the data active means activation above about 7.8%;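 further: 0% = vehicle wells and 100% = reference activator wells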
Tb MetRS conf: T. brucei MetRS inhibitors, confirmation, biochemical, luminescence. shares compounds with TbMetRS inhib. T. brucei MetRS enzyme, luminescence (ATP depletion). inhibition, % at 11.9 µM. 93% of 1,400 active; in the data active means inhibition above about 7%
Jurkat cytotox: Jurkat T cell cytotoxicity, cytotoxicity control for T. brucei MetRS inhibitor project, luminescence, high throughput; shares compounds with TbMetRS inhib; Jurkat cells viability, ATP luminescence; inhibition, % at 8.3 µM; 12% of 1,400 active; AID 624413, 2012; in the data active means inhibition above about 15%;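 further: 0% = vehicle and 100% = reference inhibitor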
Tb MetRS inh FP: T. brucei MetRS inhibitors, orthogonal assay for T. brucei MetRS inhibitor project, biochemical, fluorescence polarization; purified T. brucei MetRS; 44% of 1,400 active; inhibition, % at 11.9 µM; AID 651607, 2012; shares compounds with TbMetRS inhib; in the data active means inhibition above about 17%;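 further: 0% = vehicle wells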
Active calls of the source: *; . = not tested or not shown.

SMILES	TbMetRS inhib	AHR activator	TAG inh	Efflux pump mplx	SMARCA2 act	Tb MetRS conf	Jurkat cytotox	Tb MetRS inh FP
Cc1ccccc1Cn1cc(COC(=O)NCCc2ccccc2)nn1	.	.	.	.	0	.	.	.
OCCNc1nc(Nc2ccccc2)nc2ccccc12	11*	51*	-4	0	1	31*	-1	8
Cc1cc(Cl)cc(C)c1OCCCCCn1ccnc1	7.8*	28	.	0	-4	19*	7	10
COC(=O)c1[nH]c2ccc(Br)cc2c1NC(=O)CN1CCN(C2CCCCC2)CC1	0	5	44	0	1	.	.	.
Cc1ccc(-c2cnc(C(O)c3ccc(Cl)c(Cl)c3)[nH]2)cc1 (stereo not drawn)	9.4*	.	4	.	0	37*	-10	14
C[C@@H]1CN([C@@H](C)CO)C(=O)CCCn2cc(nn2)CO[C@H]1CN(C)C(=O)Nc1ccc(C(C)(C)C)cc1	.	.	.	.	0	.	.	.
CC1(C)CC(N2CCN(CCO)CC2)=CC(=S)N1	6.2*	1	.	0	3	3	0	-3
COc1cccc(-c2cnc(C(O)c3cc(F)cc(Cl)c3)[nH]2)c1 (stereo not drawn)	20*	.	-15	.	-1	40*	0	18*
Cc1ccc2nc(C3CCCN(C(=S)Nc4ccccc4C)C3)[nH]c2c1 (stereo not drawn)	6.8*	5	.	0	4	46*	3	22*
CCOc1ccccc1C(=O)NC(C(=O)N(C)Cc1ccc2c(c1)OCO2)C(C)C (stereo not drawn)	0	6	-25	0	1	.	.	.
Cc1ccc(NC(=O)CCNS(=O)(=O)c2cc(Br)cnc2N)cc1Cl	44*	1	.	0	-5	58*	7	22*
CN1CCN(C(=O)CCCOc2ccc(Cl)cc2Cl)CC1	2	-1	.	0	-3	.	.	.
Clc1ccc(OCc2nnc3n2CCCCC3)c(Cl)c1	16*	-3	4	0	-1	36*	0	18*
O=C(NC(=S)Nc1ccccc1Br)c1cccnc1	1	22	.	0	-2	.	.	.
COc1ccc(NC(=O)N2CCn3c2nc2ccccc23)cc1	0	30	.	0	2	.	.	.
C=CCNC(=S)NNC(=O)CSc1nc2ccccc2s1	7.6*	32	.	0	-2	14*	4	1
Nc1ncnc2c1ncn2[C@@H]1O[C@H](COP(=O)(O)O)[C@@H](O)[C@H]1O	-7	10	-6	0	-2	.	.	.
Cc1cc(NC(=O)CSc2nc3sc4c(c3c(=O)n2C)CCCC4)no1	-1	-1	.	0	-1	.	.	.
COc1ccc2nc(NC(C)=O)sc2c1	0	6	11	0	7	.	.	.
CCN(C(=O)CSc1nnc(-c2c[nH]c3ccccc23)o1)C1CCS(=O)(=O)C1 (stereo not drawn)	7.3*	-1	3	0	-3	13*	-4	12
O=C(COc1ccc(Cl)cc1Cl)NNC(=S)NCc1ccco1	6.4*	3	.	0	2	4	12	15
CCN(CC)c1ccc(-c2nn3c(-c4ccccc4Cl)nnc3s2)cc1	.	.	.	.	1	.	.	.
COC(=O)[C@]12C[C@H](CC(=O)NCC3CCCCC3)C(=O)N(CCC3=CCCCC3)C1=C[C@H](C1CCCC1)O[C@@H]2C	.	.	.	.	-1	.	.	.
O=c1[nH]c(Cc2ccc(Cl)cc2)nc2ccccc12	-1	8	-10	0	1	.	.	.
